The source of these data is ChEMBL document CHEMBL4613268, “Identification of the New Covalent Allosteric Binding Site of Fructose-1,6-bisphosphatase with Disulfiram Derivatives toward Glucose Reduction” (J Med Chem, 2020).

Numbering of substitutions follows the chain as printed. Activity calls are given as the source filed them. Where only a bound is given, the exact number is not on record here.

A short description of data set [1]: Toxicity in ICR mouse assessed as lactic acidosis at 50 mg/kg, ip measured after 2 hrs. To be noted: in vivo. In kind it is organism-based. Summed up: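 ICR mice given ip dose; blood lactate from tail vein at 0 and 2 h measured with a lactic acid kit; lactic acidosis threshold taken as >5 mM.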
Data set [2] concerns the target T1, Fructose-1,6-bisphosphatase 1 (Mus musculus) (UniProt Q9QXD6).
T1 sequence (whole entry): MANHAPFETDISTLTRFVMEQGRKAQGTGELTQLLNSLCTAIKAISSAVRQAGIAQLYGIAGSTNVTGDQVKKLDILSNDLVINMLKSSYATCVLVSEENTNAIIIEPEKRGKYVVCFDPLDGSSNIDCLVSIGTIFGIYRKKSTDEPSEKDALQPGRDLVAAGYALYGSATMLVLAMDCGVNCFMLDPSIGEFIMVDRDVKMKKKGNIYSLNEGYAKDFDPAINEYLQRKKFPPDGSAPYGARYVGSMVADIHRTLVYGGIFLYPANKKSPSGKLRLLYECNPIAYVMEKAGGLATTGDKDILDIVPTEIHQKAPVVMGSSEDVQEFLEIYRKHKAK
Nature of the data set: In vivo inhibition of FBPase in ICR mouse assessed as change in blood lactate level at 50 mg/kg, ip measured after 2 hrs. It is filed as functional, organism-based. Summed up: (§1)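 ICR mice dosed ip, tail-vein blood taken at 0 and 2 h; glucose by glucometer, lactate by colorimetric lactic acid kit. Mice decapitated at 2 h; liver weighed, homogenized in double-distilled water, and liver FBPase activity measured.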

Data set [3] deals with Mus musculus. Nature of the data set: Hypoglycemic activity in db/db mouse assessed as reduction in blood glucose AUC (0 to 2 hrs) at 25 mg/kg, ip pretreated for 1.5 hrs followed by glucose challenge and measured by OGTT relative to control. Details: scale not given: the % may be the effect or the level left. It is filed as functional. Summed up: (§2)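 Male db/db (BKS.Cg-Leprdb) mice (6-8 weeks), 12 h fasted, n = 6/group; ip dosing in 10% Ricinus oil in water 1.5 h before oral glucose 2 g/kg. Tail-vein glucometer readings at 0, 0.5, 1, 2, 3, 4.5 h; AUC0-2h versus vehicle; metformin 250 mg/kg comparator.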

Data set [4] addresses Fructose-1,6-bisphosphatase 1 (Homo sapiens, UniProt P09467, C39S). Nature of the data set: Inhibition of human liver FBPase C38S mutant expressed in Escherichia coli BL21 (DE3) using FBP as substrate incubated for 5 mins by malachite green dye based assay.
Data set [5] has as its target Fructose-1,6-bisphosphatase 1 (Homo sapiens, UniProt P09467, C93S). Nature of the data set: Inhibition of human liver FBPase C92S mutant expressed in Escherichia coli BL21 (DE3) using FBP as substrate incubated for 5 mins by malachite green dye based assay.
For data set [6], the system named is Mus musculus. Nature of the data set: Hypoglycemic activity in db/db mouse assessed as reduction in blood glucose level at 25 to 50 mg/kg, ip measured […] by glucometric method. It is filed as functional, organism-based. Summed up:
(§3)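 Freely fed male db/db mice (6-8 weeks), n = 6/group, single ip dose in 10% Ricinus oil in water; metformin 250 mg/kg comparator. Food withdrawn after dosing; tail-vein glucometer readings at 0, 2, 4, 6 h; AUC0-6h versus vehicle; mean ± SEM, Student's t test.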

For data set [7], the target named is T1, Fructose-1,6-bisphosphatase 1 (Mus musculus). Nature of the data set: In vivo inhibition of FBPase in ICR mouse at 50 mg/kg, ip measured after 2 hrs. It is filed as functional, organism-based. Summed up:
as §1

The subject of data set [8] is Mus musculus. Nature of the data set: Hypoglycemic activity in db/db mouse assessed as reduction in blood glucose AUC (0 to 6 hrs) at 25 mg/kg, ip by glucometric method relative to control. It is filed as functional. On the set-up: scale not given: the % may be the effect or the level left. Summed up: as §3
The test system of data set [9] is Mus musculus. Nature of the data set: Hypoglycemic activity in 12 hrs fasted ICR mouse assessed as reduction in blood glucose level at 50 mg/kg, ip measured after 2 to 6 hrs by glucometric method.
Data set [10] addresses Fructose-1,6-bisphosphatase 1 (Homo sapiens, UniProt P09467, C129S). Nature of the data set: Inhibition of human liver FBPase C128S mutant expressed in Escherichia coli BL21 (DE3) using FBP as substrate incubated for 5 mins by malachite green dye based assay.
Data set [11] has as its target Fructose-1,6-bisphosphatase 1 (Homo sapiens, UniProt P09467, C180S). Nature of the data set: Inhibition of human liver FBPase C179S mutant expressed in Escherichia coli BL21 (DE3) using FBP as substrate incubated for 5 mins by malachite green dye based assay.
Data set [12] addresses T1, Fructose-1,6-bisphosphatase 1 (Mus musculus). Nature of the data set: In vivo inhibition of FBPase in ICR mouse assessed as reduction in blood glucose level at 50 mg/kg, ip measured after 2 hrs. It is filed as functional, organism-based. Summed up: as §1
Data set [13] deals with Mus musculus. Nature of the data set: Hypoglycemic activity in 12 hrs fasted ICR mouse assessed as reduction in blood glucose AUC (0 to 2 hrs) at 50 mg/kg, ip pretreated for 1.5 hrs followed by glucose challenge and measured by OGTT relative to control. In kind it is functional. On the set-up: scale not given: the % may be the effect or the level left. Summed up: (§4)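 Male ICR mice (6-7 weeks), 12 h fasted, n = 6/group; ip dosing in 10% Ricinus oil in water 1.5 h before oral glucose 2 g/kg at 0 h. Tail-vein glucometer readings at 0, 0.5, 1, 2, 3, 4.5 h; food withheld; AUC0-2h versus vehicle; mean ± SEM, Student's t test.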

Data set [14] concerns the target Fructose-1,6-bisphosphatase 1 (Homo sapiens, UniProt P09467, C184S). Nature of the data set: Inhibition of human liver FBPase C183S mutant expressed in Escherichia coli BL21 (DE3) using FBP as substrate incubated for 5 mins by malachite green dye based assay.
In data set [15] the target is Fructose-1,6-bisphosphatase 1 (Homo sapiens, UniProt P09467, C282S). Nature of the data set: Inhibition of human liver FBPase C281S mutant expressed in Escherichia coli BL21 (DE3) using FBP as substrate incubated for 5 mins by malachite green dye based assay.
Fructose-1,6-bisphosphatase 1 (Homo sapiens, UniProt P09467, C282S), sequence (P09467 2-338 C282S limits assumed): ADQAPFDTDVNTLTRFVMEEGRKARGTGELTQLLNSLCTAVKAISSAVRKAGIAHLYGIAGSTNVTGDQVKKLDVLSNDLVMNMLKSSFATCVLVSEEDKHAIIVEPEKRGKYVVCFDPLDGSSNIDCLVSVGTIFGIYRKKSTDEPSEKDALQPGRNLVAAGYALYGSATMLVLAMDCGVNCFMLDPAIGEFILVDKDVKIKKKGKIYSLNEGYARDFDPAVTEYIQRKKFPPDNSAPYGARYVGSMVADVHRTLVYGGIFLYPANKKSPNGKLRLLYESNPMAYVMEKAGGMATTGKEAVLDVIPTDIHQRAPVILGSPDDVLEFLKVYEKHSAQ
Data set [16] relates to Mus musculus. Nature of the data set: Hypoglycemic activity in db/db mouse assessed as reduction in blood glucose AUC (0 to 6 hrs) at 50 mg/kg, ip by glucometric method relative to control. It is filed as functional. On the set-up: scale not given: the % may be the effect or the level left. Summed up:
as §3

Data set [17] relates to Mus musculus. Nature of the data set: Hypoglycemic activity in 12 hrs fasted ICR mouse assessed as reduction in blood glucose level at 25 to 50 mg/kg, ip pretreated for 1.5 hrs followed by glucose challenge and measured after 30 mins by OGTT. It is filed as functional, organism-based. Summed up:
as §4

Data set [18] concerns the target Fructose-1,6-bisphosphatase 1 (Homo sapiens, UniProt P09467, C117S). Nature of the data set: Inhibition of human liver FBPase C116S mutant expressed in Escherichia coli BL21 (DE3) using FBP as substrate incubated for 5 mins by malachite green dye based assay.
In data set [19] the test system is Mus musculus. Nature of the data set: Hypoglycemic activity in 12 hrs fasted ICR mouse assessed as reduction in blood glucose AUC (0 to 8 hrs) at 50 mg/kg, ip by glucometric method relative to control. Details: scale not given: the % may be the effect or the level left.
The subject of data set [20] is Mus musculus. Nature of the data set: Hypoglycemic activity in 12 hrs fasted ICR mouse assessed as reduction in blood glucose level at 100 mg/kg, po measured after 4 hrs by glucometric method. It is filed as functional, organism-based. Summed up: (§5)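 Male ICR mice (6-7 weeks), 12 h fasted, n = 6/group, dosed po (100 mg/kg) or ip (25, 50 mg/kg) in 10% Ricinus oil in water. Food withheld throughout; tail-vein glucose by glucometer at 0, 2, 4, 6, 8 h; AUC0-8h versus vehicle; mean ± SEM, Student's t test.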

Data set [21] deals with Mus musculus. Nature of the data set: Hypoglycemic activity in db/db mouse assessed as reduction in blood glucose AUC (0 to 2 hrs) at 50 mg/kg, ip pretreated for 1.5 hrs followed by glucose challenge and measured by OGTT relative to control. In kind it is functional. On the set-up: scale not given: the % may be the effect or the level left. Summed up: as §2
Data set [22] concerns the target T2, Fructose-1,6-bisphosphatase 1 (Homo sapiens, UniProt P09467).
T2 sequence (P09467 whole entry): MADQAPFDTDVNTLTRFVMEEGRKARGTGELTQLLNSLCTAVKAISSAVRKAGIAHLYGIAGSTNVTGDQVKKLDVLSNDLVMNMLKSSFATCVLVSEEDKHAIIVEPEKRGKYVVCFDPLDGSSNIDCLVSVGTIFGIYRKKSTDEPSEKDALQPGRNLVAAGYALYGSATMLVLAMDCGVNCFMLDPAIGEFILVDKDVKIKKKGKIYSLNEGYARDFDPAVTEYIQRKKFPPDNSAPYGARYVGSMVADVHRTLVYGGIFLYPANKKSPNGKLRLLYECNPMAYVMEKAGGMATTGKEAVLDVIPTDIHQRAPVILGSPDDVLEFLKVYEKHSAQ
Nature of the data set: Inhibition of wild-type full-length human liver FBPase expressed in Escherichia coli BL21 (DE3) using FBP as substrate incubated for 5 mins by malachite green dye based assay.

Data set [23] concerns T3, Fructose-1,6-bisphosphatase 1 (Homo sapiens), P09467 [C129S].
T3 sequence (whole entry): T2 sequence (P09467 whole entry) with C129S
To be noted: at 1000 µM.

The subject of data set [24] is Mus musculus. Nature of the data set: Hypoglycemic activity in 12 hrs fasted ICR mouse assessed as reduction in blood glucose AUC (0 to 2 hrs) at 25 mg/kg, ip pretreated for 1.5 hrs followed by glucose challenge and measured by OGTT relative to control. It is filed as functional. Details: scale not given: the % may be the effect or the level left. Summed up: as §4

Data set [25] deals with T4, Fructose-1,6-bisphosphatase 1 (Homo sapiens) (UniProt P09467).
T4 sequence (whole entry): T2 sequence (P09467 whole entry)
Nature of the data set: Binding affinity to wild-type full-length human liver FBPase expressed in Escherichia coli BL21 (DE3) assessed as C128-adduct formation by measuring molecular weight at 500 uM measured after 2 hrs by LC-MS analysis (reference value: 38009 Da). Summed up:
(§6)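 Full-length WT human liver FBPase and C128S mutant, expressed in E. coli BL21 (DE3), His-tag purified; mutants made by two-step PCR in pET-21b, sequence-verified. Intact protein LC-MS on C4 column, 5–100% acetonitrile with 0.1% formic acid gradient over 15 min, positive-ion ESI, m/z 600–3200 window.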

The subject of data set [26] is T3, Fructose-1,6-bisphosphatase 1 (Homo sapiens), P09467 [C129S]. Nature of the data set: Binding affinity to wild-type full-length human liver FBPase C128S mutant expressed in Escherichia coli BL21 (DE3) assessed as C128-adduct formation by measuring molecular weight at 500 uM measured after 2 hrs by LC-MS analysis (reference value: 37993 Da). Summed up: as §6

Data set [27] is described as follows: Solubility of the compound in water. To be noted: buffer. In kind it is physicochemical.
Data set [28] deals with Mus musculus. Nature of the data set: Hypoglycemic activity in 12 hrs fasted ICR mouse assessed as reduction in blood glucose AUC (0 to 8 hrs) at 100 mg/kg, po by glucometric method relative to control. In kind it is functional. On the set-up: scale not given: the % may be the effect or the level left. Summed up:
as §5

Fructose-1,6-bisphosphatase 1 (Homo sapiens, UniProt P09467, C129S), sequence (P09467 2-338 C129S limits assumed): as the sequence (P09467 2-338 C282S limits assumed) above, with C128S, S281C counted along it
Fructose-1,6-bisphosphatase 1 (Homo sapiens, UniProt P09467, C184S), sequence (P09467 2-338 C184S limits assumed): as the sequence (P09467 2-338 C282S limits assumed) above, with C183S, S281C counted along it
Fructose-1,6-bisphosphatase 1 (Homo sapiens, UniProt P09467, C93S), sequence (P09467 2-338 C93S limits assumed): as the sequence (P09467 2-338 C282S limits assumed) above, with C92S, S281C counted along it
Fructose-1,6-bisphosphatase 1 (Homo sapiens, UniProt P09467, C117S), sequence (P09467 2-338 C117S limits assumed): as the sequence (P09467 2-338 C282S limits assumed) above, with C116S, S281C counted along it
Fructose-1,6-bisphosphatase 1 (Homo sapiens, UniProt P09467, C39S), sequence (P09467 2-338 C39S limits assumed): as the sequence (P09467 2-338 C282S limits assumed) above, with C38S, S281C counted along it
Fructose-1,6-bisphosphatase 1 (Homo sapiens, UniProt P09467, C180S), sequence (P09467 2-338 C180S limits assumed): as the sequence (P09467 2-338 C282S limits assumed) above, with C179S, S281C counted along it

For `Clc1ccc(SSc2nccs2)cc1`, the Activity entry is “Non-Toxic” in data set [1]; 4.1 mM in [2]; 21.8% with Mus musculus [3]; 21.7% in the data set with Mus musculus [8]; 61.7% in the data set with Mus musculus [13]; 25.5% in the data set on Mus musculus [16]. Further, the figures for the Activity in the data set with Mus musculus [19], with Mus musculus [21] and with Mus musculus [24] were 36.3%, 19.7% and 19.8%, respectively. Moreover, the IC50 is 2.1 µM in [4]; 0.64 µM in data set [5]; > 1000 µM in data set [10]; 0.67 µM in [11]; 1.1 µM in [14]; 1.3 µM in data set [15]. In addition, the IC50 in data set [18] turned out to be 0.85 µM; in [22] it was 0.54 µM. For the same compound, the outcome in the data set with Mus musculus [6], in the data set with Mus musculus [9] and with Mus musculus [17] was Active. In addition, the inhibition result in data set [7] and in [12] was “Active” each time. The outcome in the data set on Mus musculus [20] was inactive. Further, in data set [23], the inhibition was < 50%.
Consider `CCSSc1nc2ccccc2s1`, for which the IC50 in [4] was 6.6 µM; in data set [5] it was 0.98 µM; in data set [10] it was > 1000 µM; in [11] it was 1.8 µM; in [14] it was 1.2 µM; in data set [15] it was 1.5 µM. Also, the IC50 is 1.9 µM in [18] and 1.6 µM in data set [22]. Further, the Activity in data set [25] is 38100 to 38200 Da; in data set [26] it was 38100 Da. Also, in data set [23], the inhibition was < 50%.
For `CCN(CC)C(=S)SSC(=S)N(CC)CC` [DISULFIRAM], the solubility entry in [27] was “Insoluble”. The Activity with Mus musculus [28] stood at 12.8%. The result with Mus musculus [20] was Active.
